Measurements as given in ChEMBL document CHEMBL1156388, “Modulation of the multidrug-resistance phenotype by new tropane alkaloid aromatic esters from Erythroxylum pervillei” (J Nat Prod, 2001).
pIC50: −log10 of the molar value. Converted amounts (≈) assume the structure as drawn. The source made the active and inactive calls. No cut-off for these calls is given here.

Tests used:
[1] = test system: Lu1; assay: Cytotoxicity against human Lu1 cells; format: functional; conditions: read-out: ED50 (the source's name)
[2] = test system: LOX IMVI; assay: Increase in DINIB-induced cytotoxicity against human LOXIMVI at 3.1 to 50 ug/mL; format: functional, cell-based
Outline: (§1)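 Modulator dose ranges were chosen to give full dose–response curves and were combined with DINIB, an MDR-substrate cytotoxic agent, at nontoxic modulator concentrations. 5-Fluorouracil, a non-MDR agent, served as the negative-control drug. MDR1 expression and function: HCT-15 and UO-31 high, CAKI-1 moderate, LOX IMVI none (no MDR phenotype). The read-out was enhancement of DINIB growth inhibition.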

[3] = target: T1, ATP-dependent translocase ABCB1 (Homo sapiens, UniProt P08183); assay: Modulation of P-gp in human UO31 cells assessed as increase in DINIB-induced cytotoxicity at 3.1 to 50 ug/mL; format: cell-based; conditions: uo-31; outline: as §1
T1 sequence (P08183 whole entry): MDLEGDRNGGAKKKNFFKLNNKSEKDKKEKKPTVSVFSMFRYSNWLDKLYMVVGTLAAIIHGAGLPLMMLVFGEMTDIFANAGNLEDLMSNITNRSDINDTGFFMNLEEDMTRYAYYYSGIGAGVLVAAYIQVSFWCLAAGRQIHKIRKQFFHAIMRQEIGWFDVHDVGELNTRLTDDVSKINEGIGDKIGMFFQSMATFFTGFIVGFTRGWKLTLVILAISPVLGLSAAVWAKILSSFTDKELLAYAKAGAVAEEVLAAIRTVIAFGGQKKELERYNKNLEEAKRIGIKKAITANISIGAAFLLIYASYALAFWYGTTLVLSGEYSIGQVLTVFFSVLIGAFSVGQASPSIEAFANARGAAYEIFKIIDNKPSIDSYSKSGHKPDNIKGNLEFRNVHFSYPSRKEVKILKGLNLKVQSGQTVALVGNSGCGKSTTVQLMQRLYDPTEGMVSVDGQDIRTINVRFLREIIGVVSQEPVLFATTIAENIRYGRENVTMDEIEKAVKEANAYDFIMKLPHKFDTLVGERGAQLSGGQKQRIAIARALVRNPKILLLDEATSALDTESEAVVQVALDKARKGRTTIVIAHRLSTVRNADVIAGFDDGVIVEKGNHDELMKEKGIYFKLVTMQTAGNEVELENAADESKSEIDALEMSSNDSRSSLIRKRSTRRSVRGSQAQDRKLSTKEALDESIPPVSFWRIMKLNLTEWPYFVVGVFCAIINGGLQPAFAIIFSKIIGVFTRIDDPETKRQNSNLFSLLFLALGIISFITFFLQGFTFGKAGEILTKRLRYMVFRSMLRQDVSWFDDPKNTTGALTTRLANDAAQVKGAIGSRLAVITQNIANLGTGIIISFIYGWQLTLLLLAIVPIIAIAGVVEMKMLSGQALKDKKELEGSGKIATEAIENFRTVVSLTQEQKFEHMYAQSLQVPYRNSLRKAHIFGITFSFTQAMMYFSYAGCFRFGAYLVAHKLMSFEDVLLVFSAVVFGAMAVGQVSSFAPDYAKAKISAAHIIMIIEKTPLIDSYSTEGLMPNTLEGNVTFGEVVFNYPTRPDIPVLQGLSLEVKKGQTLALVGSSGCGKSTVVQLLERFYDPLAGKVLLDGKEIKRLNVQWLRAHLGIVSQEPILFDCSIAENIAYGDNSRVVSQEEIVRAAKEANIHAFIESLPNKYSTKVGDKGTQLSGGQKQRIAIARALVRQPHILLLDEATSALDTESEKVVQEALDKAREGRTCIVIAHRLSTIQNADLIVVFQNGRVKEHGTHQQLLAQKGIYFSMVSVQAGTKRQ

[4] = target: T1, ATP-dependent translocase ABCB1; assay: Modulation of P-gp in human HCT15 cells assessed as increase in DINIB-induced cytotoxicity at 3.1 to 50 ug/mL; format: cell-based; conditions: hct-15; outline: as §1
[5] = Cytotoxicity against human multidrug-resistant KBV1 cells in presence of vinblastin; format: functional; conditions: KB-V1, read-out: ED50 (the source's name)
[6] = Cytotoxicity against human multidrug-resistant KBV1 cells in absence of vinblastin; format: functional; conditions: KB-V1, read-out: ED50 (the source's name)
[7] = test system: LNCaP; assay: Cytotoxicity against human LNCAP cells; format: functional; conditions: read-out: ED50 (the source's name)
[8] = Cytotoxicity against human BC1 cells; format: functional; conditions: read-out: ED50 (the source's name)
[9] = test system: KB; assay: Cytotoxicity against human KB cells; format: functional; conditions: read-out: ED50 (the source's name)
[10] = target: T1, ATP-dependent translocase ABCB1; assay: Modulation of P-gp in human CAKI1 cells assessed as increase in DINIB-induced cytotoxicity at 3.1 to 50 ug/mL; format: cell-based; conditions: caki-1; outline: as §1
[11] = test system: SW626; assay: Cytotoxicity against human SW626 cells; format: functional; conditions: read-out: ED50 (the source's name)
[12] = test system: Col2; assay: Cytotoxicity against human Col2 cells; format: functional; conditions: read-out: ED50 (the source's name)
[13] = Cytotoxicity against human multidrug-resistant SKVLB1 cells in presence of adriamycin; format: functional, cell-based
[14] = Cytotoxicity against human multidrug-resistant SKVLB1 cells; format: functional, cell-based
[15] = test system: SK-OV-3; assay: Cytotoxicity against human SKOV3 cells; format: functional, cell-based
[16] = target: T1, ATP-dependent translocase ABCB1; assay: Modulation of P-gp in human UO31 cells assessed as increase in DINIB-induced cytotoxicity at 0.2 to 3.1 ug/mL; format: cell-based; conditions: uo-31; outline: as §1
[17] = target: T1, ATP-dependent translocase ABCB1; assay: Modulation of P-gp in human CAKI1 cells assessed as increase in DINIB-induced cytotoxicity at 0.2 to 3.1 ug/mL; format: cell-based; conditions: caki-1; outline: as §1
[18] = target: T1, ATP-dependent translocase ABCB1; assay: Modulation of P-gp in human HCT15 cells assessed as increase in DINIB-induced cytotoxicity at 0.2 to 3.1 ug/mL; format: cell-based; conditions: hct-15; outline: as §1
[19] = test system: LOX IMVI; assay: Increase in DINIB-induced cytotoxicity against human LOXIMVI at 0.2 to 3.1 ug/mL; format: functional, cell-based; outline: as §1
[20] = test system: LOX IMVI; assay: Increase in DINIB-induced cytotoxicity against human LOXIMVI at 0.8 to 12.5 ug/mL; format: functional, cell-based; outline: as §1
[21] = target: T1, ATP-dependent translocase ABCB1; assay: Modulation of P-gp in human UO31 cells assessed as increase in DINIB-induced cytotoxicity at 0.2 to 12.5 ug/mL; format: cell-based; conditions: uo-31; outline: as §1
[22] = target: T1, ATP-dependent translocase ABCB1; assay: Modulation of P-gp in human HCT15 cells assessed as increase in DINIB-induced cytotoxicity at 0.2 to 12.5 ug/mL; format: cell-based; conditions: hct-15; outline: as §1
[23] = test system: LOX IMVI; assay: Increase in DINIB-induced cytotoxicity against human LOXIMVI at 0.2 to 12.5 ug/mL; format: functional, cell-based; outline: as §1
[24] = target: T1, ATP-dependent translocase ABCB1; assay: Modulation of P-gp in human CAKI1 cells assessed as increase in DINIB-induced cytotoxicity at 0.2 to 12.5 ug/mL; format: cell-based; conditions: caki-1; outline: as §1
[25] = target: T1, ATP-dependent translocase ABCB1; assay: Modulation of P-gp in human HCT15 cells assessed as increase in DINIB-induced cytotoxicity at 1.5 to 25 ug/mL; format: cell-based; conditions: hct-15
Outline: (§2)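 NCI tumour-panel lines of differing MDR1 expression and function (HCT-15 and UO-31 high, CAKI-1 moderate, LOX IMVI none) were exposed to the MDR-substrate cytotoxin DINIB with or without modulator. 5-Fluorouracil, a non-MDR agent, served as the negative control; verapamil and cyclosporin A were reference modulators. Modulator concentrations spanned full dose–response curves. Maximum escalation of DINIB toxicity was taken at nontoxic modulator concentrations.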

[26] = target: T1, ATP-dependent translocase ABCB1; assay: Modulation of P-gp in human UO31 cells assessed as increase in DINIB-induced cytotoxicity at 1.5 to 25 ug/mL; format: cell-based; conditions: uo-31; outline: as §2
[27] = target: T1, ATP-dependent translocase ABCB1; assay: Modulation of P-gp in human CAKI1 cells assessed as increase in DINIB-induced cytotoxicity at 1.5 to 25 ug/mL; format: cell-based; conditions: caki-1; outline: as §2
[28] = test system: LOX IMVI; assay: Increase in DINIB-induced cytotoxicity against human LOXIMVI at 1.5 to 25 ug/mL; format: functional, cell-based; outline: as §2

SMILES | EC50 [1] [µg/mL] | EC50 [5] [µg/mL] | EC50 [6] [µg/mL] | EC50 [7] [µg/mL] | EC50 [8] [µg/mL] | EC50 [9] [µg/mL] | EC50 [11] [µg/mL] | EC50 [12] [µg/mL] | pIC50 [13] | pIC50 [14] | pIC50 [15] | further results
COc1cc(/C=C/C(=O)O[C@@H]2C[C@@H]3[C@@H](OC(=O)/C=C/c4cc(OC)c(OC)c(OC)c4)[C@@H](O)[C@H](C2)N3C)cc(OC)c1OC [PERVILLEINE D] | 15.1 (≈ 24.6 µM) | 0.2 | 9 (≈ 14.7 µM) | 14.1 (≈ 23 µM) | 15 (≈ 24.4 µM) | 11 (≈ 17.9 µM) | 6.5 (≈ 10.6 µM) | 4.9 (≈ 7.98 µM) | – | – | – | Activity [2]: inactive; Activity [3]: Active; Activity [4]: Active; Activity [10]: Active
COc1cc(/C=C/C(=O)O[C@H]2[C@@H](O)[C@@H]3C[C@H](OC(=O)c4cc(OC)c(OC)c(OC)c4)C[C@H]2N3C)cc(OC)c1OC [PERVILLEINE A] | > 20 | 0.3 | > 20 | > 20 | > 20 | > 20 | > 20 | > 20 | 6.19 | < 5.00 | < 5.00 | –
COc1cc(/C=C/C(=O)O[C@H]2C[C@H]3C[C@H](OC(=O)/C=C/c4cc(OC)c(OC)c(OC)c4)[C@@H](C2)N3C)cc(OC)c1OC [PERVILLEINE C] | 2.3 (≈ 3.85 µM) | 0.1 | 9 (≈ 15.1 µM) | > 20 | 2.8 (≈ 4.68 µM) | 2.2 (≈ 3.68 µM) | 1.4 (≈ 2.34 µM) | 4.1 (≈ 6.86 µM) | 7.10 | < 5.00 | 5.55 | Activity [16]: Active; Activity [17]: Active; Activity [18]: Active; Activity [19]: inactive
COc1cc(/C=C/C(=O)O[C@H]2[C@@H](O)[C@@H]3C[C@H](OC(=O)c4cc(OC)c(OC)c(OC)c4)C[C@H]2[N+]3(C)[O-])cc(OC)c1OC (stereo partly specified) | > 20 | > 20 | > 20 | > 20 | > 20 | > 20 | > 20 | > 20 | < 5.00 | < 5.00 | < 5.00 | –
COc1ccc(CCN(C)CCCC(C#N)(c2ccc(OC)c(OC)c2)C(C)C)cc1OC (stereo unspecified) | – | – | – | – | – | – | – | – | – | – | – | Activity [20]: Active
COc1cc(/C=C/C(=O)O[C@H]2C[C@@H]3C[C@H](OC(=O)c4cc(OC)c(OC)c(OC)c4)C[C@H]2N3C)cc(OC)c1OC [PERVILLEINE B] | 3.1 (≈ 5.42 µM) | 0.1 | 8.8 (≈ 15.4 µM) | 1 (≈ 1.75 µM) | 9.4 (≈ 16.4 µM) | > 20 | 3.2 (≈ 5.6 µM) | 1.3 (≈ 2.27 µM) | 6.92 | < 5.00 | 5.42 | Activity [21]: Active; Activity [22]: Active; Activity [23]: inactive; Activity [24]: Active
CN1C2C[C@@H](OC(=O)Cc3ccccc3)CC1[C@H](O)[C@@H]2O | > 20 | > 20 | > 20 | > 20 | > 20 | > 20 | > 20 | > 20 | – | – | – | –
COc1cc(C(=O)O[C@H]2C[C@H]3CC[C@@H](C2)N3C)cc(OC)c1OC | > 20 | > 20 | > 20 | > 20 | > 20 | > 20 | > 20 | > 20 | – | – | – | –
COc1cc(/C=C/C(=O)O[C@H]2C[C@@H]3C[C@H](OC(=O)Cc4ccccc4)C[C@H]2N3C)cc(OC)c1OC [PERVILLEINE F] | > 20 | 0.2 | > 20 | > 20 | > 20 | > 20 | > 20 | 4.9 (≈ 9.89 µM) | – | – | – | Activity [25]: Active; Activity [26]: Active; Activity [27]: Active; Activity [28]: inactive
COc1cc(/C=C/C(=O)O[C@H]2C[C@@H]3C[C@H](OC(=O)Cc4cccc(O)c4)C[C@H]2N3C)cc(OC)c1OC [PERVILLEINE E] | > 20 | 1.9 | > 20 | > 20 | > 20 | 14.7 (≈ 28.7 µM) | 8.4 (≈ 16.4 µM) | 13.4 (≈ 26.2 µM) | – | – | – | –
COc1cc2c(cc1OC)CN(CCc1ccc(NC(=O)c3cccc4c(=O)c5cccc(OC)c5[nH]c34)cc1)CC2 | – | – | – | – | – | – | – | – | 7.70 | 4.85 | 5.09 | –
COc1cccc2c1C(=O)c1c(O)c3c(c(O)c1C2=O)C[C@@](O)(C(=O)CO)C[C@@H]3O[C@H]1C[C@H](N)[C@H](O)[C@H](C)O1 [DOXORUBICIN] | – | – | – | – | – | – | – | – | – | 5.66 | 8.10 | –
